Structures are written as SMILES. In brackets after ≈: the same amount, converted by molar mass. Structures can show the parent of a compound that is named as a salt. A value given as a limit tells only on which side of the number the result lay.

Data on 22 compounds can be found in ChEMBL document CHEMBL3745663, “Identification of a novel class of quinoline-oxadiazole hybrids as anti-tuberculosis agents” (Bioorg Med Chem Lett, 2016).

Series [1] relates to Mycobacterium tuberculosis. Put plainly: Antibacterial activity against Mycobacterium tuberculosis H37Rv after 7 days by resazurin microplate assay. The format is functional. Conditions: 168 h. Background: Resazurin is reduced to fluorescent resorufin, in cell work by metabolically active cells.
Series [2] is described as follows: Cytotoxicity against human HepG2 cells after 48 hrs by SRB assay. The format is cell-based. Background: In SRB staining, fixed cells bind dye roughly in proportion to their protein.
A short description of series [3]: Selectivity index, ratio of CC50 for human HepG2 cells to MIC for Mycobacterium tuberculosis H37Rv. The format is toxicity, cell-based. The note with it: read-out: Selectivity Index. The procedure, abridged: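 Index equals HepG2 CC50 (SRB assay, 10 to 80 µg/mL) divided by the REMA MIC against M. tuberculosis H37Rv (50 to 0.1 µg/mL).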
Series [4] in a line: Metabolic stability in rat liver microsomes assessed as compound remaining at 10 uM after 60 mins by HPLC analysis. The format is ADME. Conditions: read-out: Stability. The procedure, abridged: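 Compound was incubated with rat liver microsomes and its disappearance followed over 60 minutes. Diazepam was the internal standard. The drug-to-internal-standard ratio was calculated at each time point to gauge how much compound remained.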

The subject of series [5] is Mycobacterium tuberculosis. The experiment in a line: Antibacterial activity against Mycobacterium tuberculosis. The format is functional.

As usually defined, the MIC is the smallest concentration in the dilution series that meets the test's criterion for growth inhibition. Low readings indicate greater potency, high ones weaker potency. The CC50 is the concentration giving 50% cytotoxicity. A lower CC50 goes with harm at low concentration. The compound `COc1nc2ccccc2cc1/C=C/c1noc(-c2ccccc2Br)n1` gave a minimal inhibitory concentration (MIC) in series [1] of 16.8 µM (≈ 6.86 µg/mL). For the same compound, the CC50 at 48 h in series [2] is above 195 µM. Also, the selectivity ratio in series [3] is above 11.6.

Consider `COc1nc2ccccc2cc1/C=C/c1noc(-c2ccc(Br)cc2)n1`, for which the MIC in series [1] came out at 9.19 µM (≈ 3.75 µg/mL). Also, the CC50 at 48 h in series [2] is above 195 µM. In addition, the selectivity ratio in series [3] is above 21.2.

For the compound `COc1nc2ccccc2cc1/C=C/c1noc(COc2ccccc2)n1`, in series [1], the minimum inhibitory concentration (MIC) is 0.67 µM (≈ 0.241 µg/mL). The compound also showed a half-maximal cytotoxic concentration (CC50) at 48 h in series [2] above 220 µM. For the same compound, the selectivity ratio in series [3] was above 330.

In the case of `COc1nc2ccccc2cc1/C=C/c1noc(-c2ccccc2C)n1`, in series [1], it took 72.8 µM (≈ 25 µg/mL) to inhibit growth (MIC). In series [2], the CC50 at 48 h was above 230 µM. Also, the selectivity ratio in series [3] is above 3.16.

For the compound `COc1nc2ccccc2cc1/C=C/c1noc(-c2ccc(F)cc2)n1`, in series [1], the MIC was 5.61 µM (≈ 1.95 µg/mL). For the same compound, the CC50 at 48 h in series [2] is above 230 µM. For the same compound, the selectivity ratio in series [3] is above 41.

In series [1], `COc1ccc(-c2nc(/C=C/c3cc4ccccc4nc3OC)no2)cc1` came in with an MIC above 140 µM. The cytotoxic concentration (CC50) at 48 h in series [2] is above 220 µM. Also, the selectivity ratio in series [3] is above 1.57.

For `COc1nc2ccccc2cc1/C=C/c1noc(-c2ccco2)n1`, the MIC in series [1] came to 27.4 µM (≈ 8.75 µg/mL). In series [2], this compound registered a CC50 at 48 h above 250 µM. Besides, the selectivity ratio in series [3] was above 9.12.

`COc1ccc(Cc2nc(/C=C/c3cc4ccccc4nc3OC)no2)cc1`: in series [1], the lowest concentration to inhibit growth (MIC) was 0.4 µM (≈ 0.149 µg/mL). This compound also showed a CC50 at 48 h in series [2] above 215 µM. For the same compound, the selectivity ratio in series [3] is above 535.

Regarding `COc1nc2ccccc2cc1/C=C/c1noc(-c2cccnc2)n1`, the MIC in series [1] was above 150 µM. For the same compound, in series [2], the cytotoxic concentration (CC50) at 48 h is above 240 µM. For the same compound, the selectivity ratio in series [3] is above 1.6.

In series [1], `COc1nc2ccccc2cc1/C=C/c1noc(C)n1` returned an MIC of 1.05 µM (≈ 0.281 µg/mL). The cytotoxic concentration (CC50) at 48 h in series [2] is above 300 µM. Further, in series [3], the selectivity ratio is above 285.

Compound `COc1nc2ccccc2cc1/C=C/c1noc(-c2cccc(C)c2)n1` displayed a minimum inhibitory concentration (MIC) in series [1] of 110 µM (≈ 37.8 µg/mL). The 50% cytotoxic concentration (CC50) at 48 h in series [2] is above 230 µM. Further, the selectivity ratio in series [3] was above 2.09.

With `COc1nc2ccccc2cc1/C=C/c1noc(-c2ccc(C)cc2)n1`, the minimum inhibitory concentration (MIC) in series [1] was determined as 40 µM (≈ 13.7 µg/mL). The compound also had a CC50 at 48 h in series [2] above 230 µM. For the same compound, the selectivity ratio in series [3] was above 5.75.

Compound `COc1nc2ccccc2cc1/C=C/c1noc(-c2cccc(Cl)c2)n1` returned a minimal inhibitory concentration (MIC) in series [1] above 110 µM. Besides, the CC50 at 48 h in series [2] is above 220 µM. The selectivity ratio in series [3] is above 2.

Take `COc1nc2ccccc2cc1/C=C/c1noc(-c2ccccc2)n1`: the MIC in series [1] was found to be 12.3 µM (≈ 4.05 µg/mL). Besides, the CC50 at 48 h in series [2] was above 240 µM. For the same compound, the selectivity ratio in series [3] was above 19.5.

`COc1cccc(-c2nc(/C=C/c3cc4ccccc4nc3OC)no2)c1` gave an MIC in series [1] of 105 µM (≈ 37.7 µg/mL). In series [2], the CC50 at 48 h is above 220 µM. In addition, in series [3], the selectivity ratio was above 2.1.

The compound `COc1ccccc1-c1nc(/C=C/c2cc3ccccc3nc2OC)no1` came in with an MIC in series [1] of 6.96 µM (≈ 2.5 µg/mL). Also, the CC50 at 48 h in series [2] was above 220 µM. Besides, the selectivity ratio in series [3] is above 31.6.

`COc1nc2ccccc2cc1/C=C/c1noc(/C=C/c2ccccc2)n1`: in series [1], the MIC was found to be 6.33 µM (≈ 2.25 µg/mL). In series [2], this compound came in with a CC50 at 48 h above 225 µM. The selectivity ratio in series [3] was above 35.5.

In turn, `COCc1nc(/C=C/c2cc3ccccc3nc2OC)no1` displayed an MIC in series [1] of 0.44 µM (≈ 0.131 µg/mL). For the same compound, the remaining at 1 h, 10 µM in series [4] was found to be 99%. Besides, the CC50 at 48 h in series [2] was above 270 µM. Also, the selectivity ratio in series [3] was above 610.

Compound `COc1nc2ccccc2cc1/C=C/c1noc(Cc2ccccc2)n1` came in with an MIC in series [1] of 0.44 µM (≈ 0.151 µg/mL). The same compound had a CC50 at 48 h in series [2] above 230 µM. In addition, the selectivity ratio in series [3] was above 520.

In the case of `COc1nc2ccc(Br)cc2cc1[C@@H](c1ccccc1)[C@@](O)(CCN(C)C)c1cccc2ccccc12` [BEDAQUILINE], the lowest concentration to inhibit growth in series [5] (MIC) was 0.1 µM (≈ 0.0556 µg/mL).

Take `COc1cccc2c1C(=O)c1c(O)c3c(c(O)c1C2=O)C[C@@](O)(C(=O)CO)C[C@@H]3O[C@H]1C[C@H](N)[C@H](O)[C@H](C)O1` [DOXORUBICIN HYDROCHLORIDE]: in series [2], half-maximal cytotoxicity (CC50 at 48 h) was put at 127 µM.

In series [1], `NNC(=O)c1ccncc1` [ISONIAZID] had a minimum inhibitory concentration (MIC) of 0.73 µM (≈ 0.1 µg/mL).
